Measured values published in PMC4207122 (Cell biology and toxicology, 2013).
Like-named read-outs stand apart in the source and are kept apart here.

Tests used:
Calf Thymus (CT) DNA = test: Circular dichroism; format: binding; conditions: 20 h at 37 °C, pH 7.39 Tris/HCl buffer, up to ri 2.0 (molar ratio drug/DNA)
In short: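 Test compound stocks (1.5 mM) were freshly made in water and added to freshly prepared CT DNA (60 μM) in 5 mM Tris/HCl, 50 mM NaClO4, pH 7.39, at drug/DNA molar ratios of 0.5–2.0. Samples were incubated 20 h at 37 °C. Spectra were recorded at 25 °C over 220–420 nm, blank-corrected with noise reduction, and expressed as […].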

[1] = test system: DU145 human prostate carcinoma cells; test: Differential nuclear staining; format: cell-based
[2] = Differential nuclear staining; format: cell-based; conditions: human, MCF-10A non-transformed mammary epithelial cells
[3] = test system: human cervical HeLa cancer cells; test: Differential nuclear staining; format: cell-based; conditions: for CC50: Homo sapiens, 20 h
YT NK-like (YT) cells = test: Apoptosis/necrosis by annexin V-FITC and PI flow cytometry; format: cell-based; conditions: 18 h; for mode of cell death: KTZ 15 μM, CTZ 10 μM, complexes 20–60 μM
In short: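 YT NK-like cells were exposed to test compounds for 18 h, then handled on ice, stained together with annexin V-FITC and PI, and analysed by flow cytometry with about 10,000 events per sample. Controls were 0.3% v/v DMSO solvent, 600 μM H2O2 and untreated cells. Annexin-positive cells (early plus late) were summed as apoptotic, and PI-only cells counted as necrotic. Values are the mean of three independent measurements with SD.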

[4] = Differential nuclear staining; format: cell-based; conditions: mouse, wild type mouse embryonic fibroblasts (MEFs)
in vitro = format: cell-based; conditions: human
[5] = test system: 22Rv1 human prostate cancer cells; test: Differential nuclear staining; format: cell-based
[6] = test system: LNCaP human prostate cancer cells; test: Differential nuclear staining; format: cell-based
[7] = test system: all the cancer cells lines studied
[8] = test system: YT NK-like lymphoblastic lymphoma cells; test: Differential nuclear staining; format: cell-based

| SMILES | change of CD spectrum of CT DNA (Calf Thymus (CT) DNA) | CC50 ([1]; Homo sapiens, DU-145, 20 h) | CC50 at 20 h [2] | CC50 [3] | mode of cell death (YT NK-like (YT) cells) | CC50 at 20 h [4] | CC50 ([5]; Homo sapiens, 22Rv1, 20 h) | CC50 ([6]; Homo sapiens, LNCaP, 20 h) | CC50 ([8]; 20 h) | CC50 [5] | CC50 [6] | other results |
| --- | --- | --- | --- | --- | --- | --- | --- | --- | --- | --- | --- | --- |
| Clc1ccccc1C(c1ccccc1)(c1ccccc1)n1ccnc1 [CTZ, clotrimazole] | no modifications | 43.6 µM | 79.4 µM | 94.3 µM | preferentially through apoptosis | 35.3 µM | 19.2 µM | 15.4 µM | 16.7 µM | – | – | Relative Activity (R.A.) ([1]; DU145, relative to KTZ (1-6) or CTZ (7-12)): 1; Relative Activity (R.A.) ([3]; relative to KTZ (1-6) or CTZ (7-12)): 1; apoptosis induced relative to any of the Ru-CTZ complexes (YT NK-like (YT) cells): ≥ 3 fold; CC50 at 20 h (in vitro): 95.3 µM; Relative Activity (R.A.) ([5]; 22Rv1, relative to KTZ (1-6) or CTZ (7-12)): 1; Relative Activity (R.A.) ([6]; LNCaP, relative to KTZ (1-6) or CTZ (7-12)): 1; cytotoxicity against cancer cell lines (in words) [7]: moderate cytotoxicity; Relative Activity (R.A.) ([8]; YT, relative to KTZ (1-6) or CTZ (7-12)): 1 |
| C[SH](C)(=O)[Ru-]([Cl])([Cl])([Cl])([Cl])[SH](C)(C)=O.[Na+] [Compound C1, Na[trans-RuCl4(DMSO)2]] | – | – | – | – | – | – | – | – | – | 114 µM | 46.5 µM | – |
| Cc1ccc(C(C)C)cc1.Cc1ccc(C(C)C)cc1.[Cl][Ru][Cl].[Cl][Ru][Cl] [Compound C3, [Ru(p-cymene)Cl2]2] | – | – | – | – | – | – | – | – | – | 141 µM | 29 µM | CC50 [1]: 218 µM; CC50 [8]: 164 µM |
| CC(=O)N1CCN(c2ccc(OCC3COC(Cn4ccnc4)(c4ccc(Cl)cc4Cl)O3)cc2)CC1 (centres unmarked) [KTZ, ketoconazole] | no modifications | 28.6 µM | 37 µM | 66.7 µM | preferentially through apoptosis | 31.3 µM | 24.2 µM | 27.9 µM | 4.9 µM | – | – | – |
